Tests used:
Pa03C [1] = assay: Cytotoxicity against human Pa03C cells assessed as reduction in tumor spheroid area after 72 hrs by Alamar Blue assay; assay type: functional, cell-based
Procedure, shortened: (§1)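 3D spheroids of patient-derived PDAC cells (tomato red) alone or with CAF19 cells, plus CAF cultures. Imaging read-outs: area is the μ2 of objects above a tomato red intensity threshold; intensity is summed red or green pixel fluorescence after background removal. n = 3–5.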

Pa03C [2] = assay: Cytotoxicity against human Pa03C cells assessed as reduction in tumor spheroid area after 72 hrs in presence of human CAF19 cells by Alamar Blue assay; assay type: functional, cell-based; procedure, shortened: as §1
[3] = target: Histone deacetylase 1 (Homo sapiens) (UniProt Q13547); assay: Inhibition of recombinant human HDAC1 expressed in SF9 baculoviral system at 10 uM using FAM-labeled acetylated peptide as substrate by EMSA relative to control
Histone deacetylase 1 (Homo sapiens), sequence (Q13547 whole entry): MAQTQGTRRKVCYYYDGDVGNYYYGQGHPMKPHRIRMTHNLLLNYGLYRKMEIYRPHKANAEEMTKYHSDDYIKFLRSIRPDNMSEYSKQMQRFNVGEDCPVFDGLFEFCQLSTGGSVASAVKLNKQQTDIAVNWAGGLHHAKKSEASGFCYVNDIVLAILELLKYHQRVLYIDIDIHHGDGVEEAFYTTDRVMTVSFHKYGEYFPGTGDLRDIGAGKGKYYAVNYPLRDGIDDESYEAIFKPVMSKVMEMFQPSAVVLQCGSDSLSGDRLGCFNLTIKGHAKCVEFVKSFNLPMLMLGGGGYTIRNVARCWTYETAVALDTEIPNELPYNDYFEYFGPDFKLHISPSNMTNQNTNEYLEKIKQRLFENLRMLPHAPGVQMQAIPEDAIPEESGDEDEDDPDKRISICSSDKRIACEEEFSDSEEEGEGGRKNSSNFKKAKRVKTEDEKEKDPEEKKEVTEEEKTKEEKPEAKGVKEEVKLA
Procedure, shortened: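 Full-length recombinant human HDACs from an Sf9 baculovirus system. Single-point screen at 10 μM by microfluidic mobility-shift assay with FAM-labeled acetylated peptide substrate. Buffer: 100 mM HEPES pH 7.5, 25 mM KCl, 0.1% BSA, 0.01% Triton X-100, 1% DMSO. % inhibition from product/(substrate + product) against no-inhibitor and no-enzyme controls.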

[4] = Antitumor activity against mouse KPC cells allografted in immunocompetent C57BI/6 mouse assessed as mean survival time at 50 mg/kg, ip administered daily for 5 days per week for 1 month starting on day 7 post implantation (reference value: 29.5 days); assay type: functional

## CC(C)(C)c1ccc(CN(C(=O)CN(Cc2c(F)c(F)c(F)c(F)c2F)S(=O)(=O)c2ccc(F)cc2)c2ccc(C(=O)NO)cc2)cc1
Pa03C [1]
  IC50: 1220 nM
Pa03C [2]
  IC50: 1410 nM
[3]
  inhibition: 72%
[4]
  MST: 36.5 days
